From PubChem BioAssay
TMEM16A inh: TMEM16A chloride channel inhibitors, primary screen, cell-based, HTS | Anoctamin-1 (Mus musculus), Q8BHY3 | AID 588511, 2011 | normalized B-score (activity score, 25-100; higher = stronger inhibition) at 10 µM | HEK293 TMEM16A/YFP iodide influx fluorescence, ionomycin | hit rate 1.2% among 310,000;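 active = ratio plate-corrected score three or more library SD toward inhibition, starting fluorescence score within five deviations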;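 also: score derived from kinetic fluorescence span divided by baseline fluorescence per well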
MIN6 prolif: inducers of MIN6 beta-cell proliferation, primary screen, ATP luminescence, uHTS | AID 2380, 2010 | MIN6 cells proliferation, ATPlite luminescence, 48 h; cells starved in 0.2% serum; 100% = growth in 10% serum | proliferation, % at 10 µM | hit rate 0.29% among 330,000;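 active = compounds whose signal lies at least 3.5 SD above the mean of all wells on their plate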;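 also: 0% = DMSO-treated cells in low-serum medium and 100% = 10% serum control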
MC4R barr agon: MC4R agonists recruiting beta-arrestin, primary screen, cell-based, luminescence, agonist arm of biased-ligand search | AID 540308, 2011 | U2OS MC4R beta-arrestin complementation; percent of melanotan II response, DMSO zero | hit rate 0.98% among 360,000 | activation, % at 8.9 µM | Melanocortin receptor 4 (Homo sapiens), P32245;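 active = activation above a per-plate cutoff, the mean activation of sample wells on that plate plus 3 SD, cut at about 8% in these data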
Target sequence (P32245 whole entry, looked up): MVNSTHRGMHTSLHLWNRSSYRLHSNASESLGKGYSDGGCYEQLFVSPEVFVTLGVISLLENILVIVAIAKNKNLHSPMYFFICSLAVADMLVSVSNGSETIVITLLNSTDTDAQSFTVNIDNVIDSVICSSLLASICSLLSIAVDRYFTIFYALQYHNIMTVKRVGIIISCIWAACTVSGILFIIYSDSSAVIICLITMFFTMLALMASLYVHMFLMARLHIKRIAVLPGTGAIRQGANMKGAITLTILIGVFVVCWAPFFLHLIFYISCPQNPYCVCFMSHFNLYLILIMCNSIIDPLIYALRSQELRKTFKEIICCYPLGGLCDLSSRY
MC4R antagonist: MC4R antagonists of cAMP signaling, primary screen, cell-based, TR-FRET, antagonist arm of biased-ligand search; MC4R-expressing cells, MTII-stimulated cAMP, LANCE TR-FRET; inhibition, % at 6.5 µM; Melanocortin receptor 4 (Homo sapiens), P32245; AID 540295, 2011; hit rate 0.48% among 360,000;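 active = inhibition above its plate's cutoff, the mean of tested wells on that plate plus 3 SD, cut at about 29% in these data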;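 also: 0% = Melanotan II alone and 100% = Melanotan II plus saturating MCL0020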
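Material: U2OS-MC4R stable cell line | Reagent: Melanotan II challenge after compound preincubation | Doses: One concentration, 6.5 µM nominal | Incubation: 30-min compound preincubation, 1-h Melanotan II challenge, 1-h detection, room temperature | Signal: TR-FRET cAMP assay | Replicates: One well per compound, no replicates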
ANO1 activ: TMEM16A chloride channel activators or potentiators, primary screen, cell-based, HTS | Anoctamin-1 (Mus musculus), Q8BHY3 | HEK293 TMEM16A/YFP-H148Q/I152L, iodide quench fluorescence; active compounds read low | B-score at 10 µM | hit rate 0.3% among 340,000 | AID 623877, 2012;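 active = fluorescence-ratio B-score plate-corrected deviation score at least 3 library SD below zero, with starting fluorescence score within 5 deviations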;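 also: channel opened by trigger with iodide after compound preincubation; score built on the fluorescence ratio of max minus min over baseline; more negative score means more quench and so TMEM16A activation or potentiation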
HTR2A ag: mouse Htr2a agonists via beta-arrestin recruitment, primary screen, cell-based, luminescence | 5-hydroxytryptamine receptor 2A (Mus musculus), P35363 | CHO-K1 mHTR2A beta-arrestin complementation; percent of 30 µM serotonin response | activation, % at 7.6 µM | hit rate 0.66% among 360,000 | AID 624169, 2012;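 active = activation above a run cutoff, the mean activation of all tested compounds plus 3 SD, cut at about 14% in these data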;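 also: 0% = plate median of compound wells and 100% = 30 µM serotonin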
U2OS cAMP counter: nonselective cAMP signaling inhibitors, parental cells, counter-screen for MC4R biased antagonist project, cell-based, TR-FRET, U2OS, forskolin, triplicate; shares compounds with MC4R antagonist; LANCE TR-FRET; inhibition, % at 6.5 µM; hit rate 26% among 1,600; AID 602193, 2012;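 active = mean inhibition over triplicates above the low-control well mean plus 3 SD, set per campaign, cut at about 13% in these data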;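 also: signal is single emission at 671 nm which falls as cellular cAMP rises; 0% = forskolin-stimulated wells and 100% = buffer without forskolin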
MC4R cAMP antag: MC4R cAMP antagonists, retest, confirmation, cell-based, TR-FRET; hit rate 27% among 1,600; shares compounds with MC4R antagonist; AID 602195, 2012; inhibition, % at 6.5 µM; MC4R-expressing cells, MTII-stimulated cAMP; in the data active = inhibition above about 29%;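 also: 0% = agonist stimulated wells alone and 100% = agonist stimulated wells plus saturating reference antagonist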
* hit, by the source's call; i = inactive; · = no result given. A selection: hits, their analogues and other compounds. The true share with any hit is near 3.4%.

SMILES | TMEM16A inh | MIN6 prolif | MC4R barr agon | MC4R antagonist | ANO1 activ | HTR2A ag | U2OS cAMP counter | MC4R cAMP antag
CCOC(=O)Cc1csc(NC(=O)CCN2C(=O)c3cccc([N+](=O)[O-])c3C2=O)n1 | i | 2 | 1 | 44* | i | 4 | 8 | 10
COc1cc([N+](=O)[O-])ccc1NC(=S)NC(=O)CC(C)(C)C | i | -1 | -3 | 30* | i | 4 | 6 | 32*
O=C1N/C(=N/c2ccccn2)SC1Cc1ccccc1 (centres undefined) | i | -2 | 2 | 10 | i | -4 | · | ·
Cc1cccc(-n2ncc3c(N4CCCC4)ncnc32)c1 | i | -4 | -1 | 4 | i | -6 | · | ·
N#C/C(=C\c1ccc(OCc2ccc(Br)cc2)cc1)C(=O)Nc1cccc(C(=O)O)c1 | i | · | 0 | -2 | i | 8 | · | ·
COc1ccc2c(c1)CCC1(C)CC(=O)C(Br)=C21 (centres undefined) | · | · | 0 | 40* | · | 0 | 34* | 53*
CC1CC(Nc2ccccc2)c2ccccc2N1C(=O)c1ccncc1 (centres undefined) | i | 2 | -1 | 34* | i | 1 | 3 | 5
COc1cccc2[nH]c3c(Cl)ncnc3c12 | i | 0 | -1 | 29* | i | 6 | 8 | 27
O=C(CNC(=O)c1ccc(Cl)cc1Cl)OCC(=O)N1CCCC1=O | i | 0 | -2 | 35* | i | -11 | 19* | 30*
NS(=O)(=O)CCCc1ccccc1 | i | 2 | -1 | -1 | i | -1 | · | ·
O=[N+]([O-])c1ccc(O)c(Nc2ncnc3ccccc23)c1 | i | -1 | -1 | 0 | i | 1 | · | ·
COC(=O)c1c(NC(=O)c2ccccc2)sc2c1CC(C)(C)NC2(C)C | i | -6 | 0 | -1 | i | -2 | · | ·
CCc1ccc(NC(=O)c2nc(S(=O)(=O)Cc3ccccc3)ncc2Cl)cc1 | i | -8 | -7 | 36* | i | -4 | 12 | 17
O=C1CSC(=S)N1/N=C/c1cc(Br)c(O)c(Br)c1 | i | · | -1 | 6 | i | 4 | · | ·
COc1ccc(N(C)S(=O)(=O)c2cccc(C(=O)OCC(=O)NCc3ccccc3OC)c2)cc1 | i | -2 | -1 | 30* | i | 0 | 3 | 5
N#CC1C(=O)NC(=O)CC12CCCCC2 (centres undefined) | · | · | -1 | 1 | i | 2 | · | ·
CCOc1c(O)ccc(C2NC(=O)NC(C)=C2C(=O)OC)c1[N+](=O)[O-] (centres undefined) | i | -3 | -3 | 30* | i | -3 | -4 | -11
O=C(Nc1ccccc1Cl)c1c(F)c(F)c(F)c(F)c1F | i | -6 | 2 | 37* | i | 1 | 49* | 77*
Cc1cccc(CNc2ncc(-c3cccc([N+](=O)[O-])c3)n2C)c1 | i | -5 | -1 | 33* | i | -1 | 2 | -1
CCc1nc2c(OCC(=O)C(C)(C)C)cccn2c1N(C=O)CC(=O)N(C)C | · | · | -1 | 0 | · | -2 | · | ·
Cc1ccc(-c2csc(Nc3ccccn3)n2)cc1 | i | -3 | 1 | -1 | i | 0 | · | ·
O=C(CNC(=O)c1ccc(Cl)cc1Cl)OCn1nnc2ccccc2c1=O | i | 2 | -2 | 32* | i | 3 | 17* | 21
CCn1c(N2CCN(S(=O)(=O)c3ccc(F)cc3)CC2)nc2ccccc21 | i | -2 | 1 | 5 | i | 8 | · | ·
COc1ccc(NC2=NC(=S)N(c3ccccc3C)C23CCCCC3)cc1 | i | -2 | 4 | 18 | i | -3 | · | ·
CCOc1ccc(C(C)=O)cc1COC(=O)c1ccccc1C(=O)N(C)Cc1ccccc1 | · | 2 | -3 | 0 | i | 1 | · | ·
SMILES | TMEM16A inh | MIN6 prolif | MC4R barr agon | MC4R antagonist | ANO1 activ | HTR2A ag | U2OS cAMP counter | MC4R cAMP antag
COC(=O)CSc1nc2ccccn2c(=O)c1C=O | i | -1 | 0 | 31* | i | -1 | 0 | -10
Cc1cc(C)cc(N(C(=O)CCC(=O)Nc2cc(C)on2)C(C(=O)NC2CCCC2)c2ccco2)c1 (centres undefined) | i | -2 | -1 | 3 | i | 0 | · | ·
CC(=O)NCCNc1nc2cc(-c3ccccc3CO)sc2c(=O)n1C | · | · | 1 | 10 | · | -1 | · | ·
CCOc1ccc(CNC(=O)Cn2ccc3cc(S(=O)(=O)N4CCCC4)ccc32)cc1 | i | -2 | -1 | 5 | i | -1 | · | ·
C/C(CC(=O)Nc1cccc(Cl)c1Cl)=N\NC(=O)c1ccccc1C | i | -2 | 1 | 29* | i | 5 | 5 | 2
O=C(/C=C/c1ccco1)OCC1CCCN2CCCCC12 (centres undefined) | i | 3 | -3 | 31* | i | -2 | -2 | -6
O=C1c2cccc([N+](=O)[O-])c2C(=O)N1c1ccccc1 | i | -3 | -4 | 30* | i | -2 | 9 | 21
CC(C)CN(C(=O)COC(=O)c1nc(Cl)ccc1Cl)C1CCS(=O)(=O)C1 (centres undefined) | i | -1 | 2 | 36* | i | 3 | 0 | -7
CCOc1ccc(N(C)Cc2cc(=O)oc3ccc(OCC)cc23)cc1 | i | -2 | 1 | -4 | i | -5 | · | ·
CCC1(c2ccc(F)cc2)NC(=O)N(CC(=O)Nc2ccccc2Cl)C1=O (centres undefined) | i | 0 | -1 | 10 | i | 7 | · | ·
CN(Cc1cnn(Cc2ccccc2)c1)C(=O)c1cccc(S(=O)(=O)N2CCOCC2)c1 | · | -5 | -1 | -8 | i | -3 | · | ·
O=C(c1cccs1)N1C[C@@H](n2cc(-c3ccc(F)cc3)nn2)[C@H](O)C[C@@H]1c1ccccc1 | · | · | -1 | 6 | · | -9 | · | ·
O=C(/C=C/c1ccco1)NCC1COc2ccccc2O1 (centres undefined) | i | -1 | 0 | -8 | i | 0 | · | ·
O=C(/C=C/c1ccccc1Cl)NCCCn1ccnc1 | i | -2 | -1 | 0 | i | -4 | · | ·
